Measurements as given in ChEMBL document CHEMBL4354843, “Structure-Based Design of a Potent and Selective Covalent Inhibitor for SRC Kinase That Targets a P-Loop Cysteine” (J Med Chem, 2020).
Activity calls are given as the source filed them. The rule behind the calls is not given here.

Legend:
[1] = AUC in B6 mouse at 5 mg/kg, ip; format: ADME, organism-based; conditions: in vivo
Mus musculus = experiment: In vivo inhibition of SRC in C57B6 mouse assessed as blocking of SRC pulldown at 5 mg/kg, ip measured after 2 to 4 hrs by Western blot analysis; format: functional, organism-based
Summary of the method: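 Adult C57B6 mice, n = 2 per condition. Three intraperitoneal doses of 5 mg/kg, given every 12 h; vehicle is 5% DMSO/95% D5W. Spleens harvested 2 or 4 h after the last dose, homogenized and lysed in M-PER with protease/phosphatase inhibitors. Lysate incubated with 1 μM biotinylated probe TL13-68 overnight at 4 °C, streptavidin pulldown, SRC detected by Western blot.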

[2] = target: AP2-associated protein kinase 1 (Homo sapiens) (UniProt Q2M2I8); experiment: Binding affinity to human wild-type AAK1 (G25 to L333 residues) expressed in bacterial expression system assessed as residual binding level at 1 uM by Kinomescan method relative to control
Summary of the method: (§1)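 Active-site-directed KinomeScan competition binding panel covering 468 kinases, compound tested at 1 μM. Each readout is the kinase signal remaining with compound, expressed as a percentage of the DMSO control. […]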

[3] = target: Serine/threonine-protein kinase BRSK2 (Homo sapiens) (UniProt Q8IWQ3); experiment: Binding affinity to wild-type human full length BRSK2 (M1 to L674 residues) expressed in bacterial expression system assessed as residual binding level at 1 uM by Kinomescan method relative to control; summary of the method: as §1
[4] = target: Cyclin-dependent kinase 4 (Homo sapiens) (UniProt P11802); experiment: Binding affinity to wild-type human full length CDK4 (M1 to E303 residues) expressed in mammalian expression system assessed as residual binding level at 1 uM by Kinomescan method relative to control; summary of the method: as §1
[5] = target: Cyclin-dependent kinase-like 5 (Homo sapiens) (UniProt O76039); experiment: Binding affinity to wild-type human partial length CDKL5 (M1 to S337 residues) expressed in mammalian expression system assessed as residual binding level at 1 uM by Kinomescan method relative to control
[6] = target: Dual specificity protein kinase CLK1 (Homo sapiens) (UniProt P49759); experiment: Binding affinity to wild-type human full length CLK1 (M1 to I484 residues) expressed in bacterial expression system assessed as residual binding level at 1 uM by Kinomescan method relative to control; summary of the method: as §1
[7] = target: Serine/threonine-protein kinase DCLK2 (Homo sapiens) (UniProt Q8N568); experiment: Binding affinity to wild-type human partial length DCAMKL2 (K273 to V664 residues) expressed in bacterial expression system assessed as residual binding level at 1 uM by Kinomescan method relative to control
[8] = target: Ephrin type-B receptor 4 (Homo sapiens) (UniProt P54760); experiment: Binding affinity to wild-type human partial length EPHB4 (H585 to G892 residues) expressed in bacterial expression system assessed as residual binding level at 1 uM by Kinomescan method relative to control
[9] = target: Serine/threonine-protein kinase 3 (Homo sapiens) (UniProt Q13188); experiment: Binding affinity to wild-type human partial length MST2 (D17 to E318 residues) expressed in bacterial expression system assessed as residual binding level at 1 uM by Kinomescan method relative to control
[10] = target: Phosphatidylinositol 4,5-bisphosphate 3-kinase catalytic subunit alpha isoform (Homo sapiens) (UniProt P42336); experiment: Binding affinity to wild-type human partial length PIK3CA (R108 to N1068 residues) expressed in mammalian expression system assessed as residual binding level at 1 uM by Kinomescan method relative to control
[11] = system: Phosphatidylinositol 4,5-bisphosphate 3-kinase catalytic subunit alpha isoform (Homo sapiens), P42336 [E542K]; experiment: Binding affinity to human partial length PIK3CA E542K mutant (R108 to N1068 residues) expressed in mammalian expression system assessed as residual binding level at 1 uM by Kinomescan method relative to control
Summary of the method: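 KinomeScan active site-directed competition binding panel (468 kinases), compound tested at 1 μM. Result expressed as remaining kinase signal versus DMSO control (percent of control).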

[12] = target: Phosphatidylinositol 4-phosphate 5-kinase type-1 alpha (Homo sapiens) (UniProt Q99755); experiment: Binding affinity to wild-type human full length PIP5K1A (M1 to H562 residues) expressed in bacterial expression system assessed as residual binding level at 1 uM by Kinomescan method relative to control
Summary of the method: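 Active-site-directed competition binding panel (KinomeScan) covering 468 kinases. Test agent was screened at 1 μM. The read-out is the remaining kinase signal expressed relative to a DMSO control. Scores above 35%, taken as weak binding, were not reported.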

[13] = target: Ribosomal protein S6 kinase alpha-5 (Homo sapiens) (UniProt O75582); experiment: Binding affinity to wild-type human partial length N- terminal RPS6KA5 kinase domain 1 expressed in bacterial expression system assessed as residual binding level at 1 uM by Kinomescan method relative to control
[14] = target: Dual specificity testis-specific protein kinase 1 (Homo sapiens) (UniProt Q15569); experiment: Binding affinity to wild-type human full length TESK1 (R37 to S626 residues) expressed in bacterial expression system assessed as residual binding level at 1 uM by Kinomescan method relative to control
[15] = target: Transient receptor potential cation channel subfamily M member 6 (Homo sapiens) (UniProt Q9BX84); experiment: Binding affinity to wild-type human partial length TRPM6 (Q1723 to I1998 residues) expressed in mammalian expression system assessed as residual binding level at 1 uM by Kinomescan method relative to control
Summary of the method: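 Active site-directed competition binding panel (KinomeScan, 468 kinases). Test compound at 1 μM. Read-out is kinase binding remaining versus DMSO control, expressed as percent of control. Scores above 35% are treated as weak binding.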

[16] = target: Testis-specific serine/threonine-protein kinase 1 (Homo sapiens) (UniProt Q9BXA7); experiment: Binding affinity to wild-type human full length TSSK1B (M1 to Q367 residues) expressed in bacterial expression system assessed as residual binding level at 1 uM by Kinomescan method relative to control
Summary of the method: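 KinomeScan, an active site-directed competition binding panel of 468 kinases. The test compound was at 1 μM. The readout is remaining kinase binding as a percentage of the DMSO control. Scores above 35% were treated as weak binding and not listed.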

[17] = target: Non-receptor tyrosine-protein kinase TYK2 (Homo sapiens) (UniProt P29597); experiment: Binding affinity to wild-type human partial length TYK2 JH1 catalytic domain (V877 to C1187 residues) expressed in mammalian expression system assessed as residual binding level at 1 uM by Kinomescan method relative to control
[18] = target: Serine/threonine-protein kinase ULK1 (Homo sapiens) (UniProt O75385); experiment: Binding affinity to wild-type human partial length ULK1 (M1 to T309 residues) expressed in mammalian expression system assessed as residual binding level at 1 uM by Kinomescan method relative to control
[19] = target: Serine/threonine-protein kinase WNK3 (Homo sapiens) (UniProt Q9BYP7); experiment: Binding affinity to wild-type human partial length WNK3 (M1 to D434 residues) expressed in mammalian expression system assessed as residual binding level at 1 uM by Kinomescan method relative to control

Sequence of Transient receptor potential cation channel subfamily M member 6 (Homo sapiens) (Q9BX84 whole entry, the tested form may be a part): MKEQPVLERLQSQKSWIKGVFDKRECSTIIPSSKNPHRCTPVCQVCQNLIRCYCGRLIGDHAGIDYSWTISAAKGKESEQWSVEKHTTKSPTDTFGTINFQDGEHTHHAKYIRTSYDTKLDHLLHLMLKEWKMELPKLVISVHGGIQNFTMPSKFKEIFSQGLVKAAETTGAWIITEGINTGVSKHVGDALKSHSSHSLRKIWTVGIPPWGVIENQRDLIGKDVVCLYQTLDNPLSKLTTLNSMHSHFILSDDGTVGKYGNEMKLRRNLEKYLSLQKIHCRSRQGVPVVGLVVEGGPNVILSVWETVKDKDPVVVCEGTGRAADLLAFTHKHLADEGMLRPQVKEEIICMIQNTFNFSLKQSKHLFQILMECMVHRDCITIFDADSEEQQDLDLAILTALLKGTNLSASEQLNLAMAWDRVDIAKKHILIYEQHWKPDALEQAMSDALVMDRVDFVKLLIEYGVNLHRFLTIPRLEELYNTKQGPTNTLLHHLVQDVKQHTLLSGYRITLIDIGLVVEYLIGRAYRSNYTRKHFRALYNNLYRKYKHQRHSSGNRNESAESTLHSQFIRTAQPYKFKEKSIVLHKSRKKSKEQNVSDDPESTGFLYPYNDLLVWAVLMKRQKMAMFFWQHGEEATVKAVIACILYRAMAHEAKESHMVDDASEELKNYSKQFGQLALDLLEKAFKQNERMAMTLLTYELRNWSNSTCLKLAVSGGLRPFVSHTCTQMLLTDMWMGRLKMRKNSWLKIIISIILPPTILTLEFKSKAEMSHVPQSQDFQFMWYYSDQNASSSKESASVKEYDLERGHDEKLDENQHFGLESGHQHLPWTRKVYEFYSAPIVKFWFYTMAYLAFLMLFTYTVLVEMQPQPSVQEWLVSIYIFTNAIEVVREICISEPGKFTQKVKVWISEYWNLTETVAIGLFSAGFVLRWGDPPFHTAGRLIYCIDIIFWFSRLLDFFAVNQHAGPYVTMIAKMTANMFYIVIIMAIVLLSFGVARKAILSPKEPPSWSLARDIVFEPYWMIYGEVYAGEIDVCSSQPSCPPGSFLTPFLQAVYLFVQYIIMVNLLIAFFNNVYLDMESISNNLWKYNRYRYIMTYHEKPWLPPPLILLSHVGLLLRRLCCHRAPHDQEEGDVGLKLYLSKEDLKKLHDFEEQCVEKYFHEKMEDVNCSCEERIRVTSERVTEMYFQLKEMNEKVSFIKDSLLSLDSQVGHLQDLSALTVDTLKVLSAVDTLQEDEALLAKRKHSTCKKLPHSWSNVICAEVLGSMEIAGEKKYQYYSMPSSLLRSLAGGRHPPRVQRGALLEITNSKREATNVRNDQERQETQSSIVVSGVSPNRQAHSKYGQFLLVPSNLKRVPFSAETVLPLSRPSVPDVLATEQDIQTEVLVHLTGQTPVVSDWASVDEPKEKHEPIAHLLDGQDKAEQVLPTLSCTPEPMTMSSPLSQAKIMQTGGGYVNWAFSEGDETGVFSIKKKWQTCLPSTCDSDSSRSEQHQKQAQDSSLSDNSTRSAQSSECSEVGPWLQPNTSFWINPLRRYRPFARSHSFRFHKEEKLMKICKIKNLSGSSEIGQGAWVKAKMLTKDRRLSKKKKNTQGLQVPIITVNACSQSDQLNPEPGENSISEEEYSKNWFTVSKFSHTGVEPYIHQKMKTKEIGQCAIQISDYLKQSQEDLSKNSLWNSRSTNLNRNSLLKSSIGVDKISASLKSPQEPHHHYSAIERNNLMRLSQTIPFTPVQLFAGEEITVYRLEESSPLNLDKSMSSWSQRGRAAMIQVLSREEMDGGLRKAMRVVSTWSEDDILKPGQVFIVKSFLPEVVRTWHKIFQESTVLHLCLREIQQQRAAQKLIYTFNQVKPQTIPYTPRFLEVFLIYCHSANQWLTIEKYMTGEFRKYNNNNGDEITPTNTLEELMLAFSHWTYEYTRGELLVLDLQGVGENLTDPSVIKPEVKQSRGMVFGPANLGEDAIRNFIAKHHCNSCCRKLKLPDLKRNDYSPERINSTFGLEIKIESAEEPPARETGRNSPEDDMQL
Sequence of Testis-specific serine/threonine-protein kinase 1 (Homo sapiens) (Q9BXA7 whole entry, the tested form may be a part): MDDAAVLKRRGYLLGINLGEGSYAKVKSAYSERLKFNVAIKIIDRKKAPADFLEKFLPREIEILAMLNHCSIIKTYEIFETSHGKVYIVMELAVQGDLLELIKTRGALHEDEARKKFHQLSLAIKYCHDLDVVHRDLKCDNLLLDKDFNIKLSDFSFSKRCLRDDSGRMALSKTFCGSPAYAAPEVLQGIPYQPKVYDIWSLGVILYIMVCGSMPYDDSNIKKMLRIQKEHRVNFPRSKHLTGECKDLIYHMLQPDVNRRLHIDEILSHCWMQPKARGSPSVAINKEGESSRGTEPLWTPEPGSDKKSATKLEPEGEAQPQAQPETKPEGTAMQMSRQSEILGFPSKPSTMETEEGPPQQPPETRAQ
Sequence of Ephrin type-B receptor 4 (Homo sapiens) (P54760 whole entry, the tested form may be a part): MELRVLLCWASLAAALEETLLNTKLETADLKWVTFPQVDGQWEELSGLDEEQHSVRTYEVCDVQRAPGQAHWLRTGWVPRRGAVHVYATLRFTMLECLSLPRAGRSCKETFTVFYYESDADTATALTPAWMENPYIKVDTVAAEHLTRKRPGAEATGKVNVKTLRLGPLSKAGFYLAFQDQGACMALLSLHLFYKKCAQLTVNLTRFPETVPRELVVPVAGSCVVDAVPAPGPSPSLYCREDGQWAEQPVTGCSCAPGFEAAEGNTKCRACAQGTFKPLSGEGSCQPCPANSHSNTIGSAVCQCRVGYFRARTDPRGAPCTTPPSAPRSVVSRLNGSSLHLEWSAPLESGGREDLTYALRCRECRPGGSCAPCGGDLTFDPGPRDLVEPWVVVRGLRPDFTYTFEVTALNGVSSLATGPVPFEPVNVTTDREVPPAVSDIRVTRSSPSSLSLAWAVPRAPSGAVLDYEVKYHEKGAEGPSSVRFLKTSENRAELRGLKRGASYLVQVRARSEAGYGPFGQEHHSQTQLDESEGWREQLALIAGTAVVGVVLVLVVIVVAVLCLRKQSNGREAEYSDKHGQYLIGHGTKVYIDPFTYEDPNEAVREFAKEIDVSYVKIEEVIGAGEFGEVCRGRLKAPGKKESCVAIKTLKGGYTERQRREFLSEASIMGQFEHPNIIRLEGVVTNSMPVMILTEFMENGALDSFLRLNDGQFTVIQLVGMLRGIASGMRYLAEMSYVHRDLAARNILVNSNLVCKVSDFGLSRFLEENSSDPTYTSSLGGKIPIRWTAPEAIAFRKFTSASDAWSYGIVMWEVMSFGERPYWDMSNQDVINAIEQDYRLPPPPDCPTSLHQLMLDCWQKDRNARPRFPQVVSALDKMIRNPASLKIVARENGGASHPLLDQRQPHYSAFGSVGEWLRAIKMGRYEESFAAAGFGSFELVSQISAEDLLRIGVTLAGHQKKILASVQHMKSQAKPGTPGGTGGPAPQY
Sequence of Serine/threonine-protein kinase BRSK2 (Homo sapiens) (Q8IWQ3 whole entry, the tested form may be a part): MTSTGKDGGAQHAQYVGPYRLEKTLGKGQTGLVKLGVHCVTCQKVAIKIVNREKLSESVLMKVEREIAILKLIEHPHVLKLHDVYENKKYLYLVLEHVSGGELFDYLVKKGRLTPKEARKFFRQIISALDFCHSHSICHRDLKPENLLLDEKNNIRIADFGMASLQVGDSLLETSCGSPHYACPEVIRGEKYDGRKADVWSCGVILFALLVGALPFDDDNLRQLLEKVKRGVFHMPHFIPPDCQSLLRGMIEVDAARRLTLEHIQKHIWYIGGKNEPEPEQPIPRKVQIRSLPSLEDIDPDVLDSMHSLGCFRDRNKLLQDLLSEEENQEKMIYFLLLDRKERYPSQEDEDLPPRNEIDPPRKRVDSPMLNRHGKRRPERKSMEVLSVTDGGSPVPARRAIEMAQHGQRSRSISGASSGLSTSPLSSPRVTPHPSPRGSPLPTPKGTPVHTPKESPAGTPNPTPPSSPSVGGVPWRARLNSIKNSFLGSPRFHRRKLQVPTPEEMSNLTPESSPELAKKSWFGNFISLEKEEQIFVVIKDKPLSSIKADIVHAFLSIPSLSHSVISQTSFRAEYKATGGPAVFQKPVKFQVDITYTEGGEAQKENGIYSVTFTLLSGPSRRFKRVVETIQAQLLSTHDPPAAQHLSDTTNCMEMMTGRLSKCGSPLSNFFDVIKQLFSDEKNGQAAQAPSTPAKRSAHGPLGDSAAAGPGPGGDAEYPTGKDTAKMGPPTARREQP
Sequence of Phosphatidylinositol 4-phosphate 5-kinase type-1 alpha (Homo sapiens) (Q99755 whole entry, the tested form may be a part): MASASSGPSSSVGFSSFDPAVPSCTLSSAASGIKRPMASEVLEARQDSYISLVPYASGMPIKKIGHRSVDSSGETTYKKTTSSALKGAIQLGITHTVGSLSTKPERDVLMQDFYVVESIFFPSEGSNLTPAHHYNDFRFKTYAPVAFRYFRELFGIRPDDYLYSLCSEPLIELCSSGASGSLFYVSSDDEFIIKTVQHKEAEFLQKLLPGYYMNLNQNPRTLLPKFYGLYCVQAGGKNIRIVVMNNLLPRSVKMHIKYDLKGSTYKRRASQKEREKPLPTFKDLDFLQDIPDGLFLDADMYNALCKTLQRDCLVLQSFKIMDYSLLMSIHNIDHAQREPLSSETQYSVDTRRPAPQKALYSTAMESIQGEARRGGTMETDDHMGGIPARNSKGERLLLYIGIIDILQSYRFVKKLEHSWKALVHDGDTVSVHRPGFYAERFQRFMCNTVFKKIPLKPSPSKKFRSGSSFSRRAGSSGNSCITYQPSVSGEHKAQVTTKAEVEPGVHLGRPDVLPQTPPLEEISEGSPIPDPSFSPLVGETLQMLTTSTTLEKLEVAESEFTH
Sequence of Cyclin-dependent kinase 4 (Homo sapiens) (P11802 whole entry, the tested form may be a part): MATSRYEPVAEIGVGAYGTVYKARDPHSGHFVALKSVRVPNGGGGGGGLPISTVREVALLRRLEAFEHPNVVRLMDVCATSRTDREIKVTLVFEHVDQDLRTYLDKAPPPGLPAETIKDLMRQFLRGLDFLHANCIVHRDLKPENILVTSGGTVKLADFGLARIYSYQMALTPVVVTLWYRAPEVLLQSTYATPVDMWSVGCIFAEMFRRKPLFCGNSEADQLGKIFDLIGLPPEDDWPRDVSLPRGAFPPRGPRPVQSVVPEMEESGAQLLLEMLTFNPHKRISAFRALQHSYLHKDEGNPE

In the case of `C=CC(=O)Nc1ccccc1Nc1nc(Nc2ccc(N3CCN(C)CC3)cc2)ncc1C(=O)Nc1c(C)cccc1Cl`, the AUC [1] is reported as 212 ng·h/mL, the inhibition (Mus musculus) is reported as “Active” and the Activity [2] is reported as 100%. It also gave an Activity [3] of 100%, an Activity [4] of 97% and an Activity [5] of 100%. For the same molecule, the Activity [6] was 100%, the Activity [7] was 100% and the Activity [8] was 100%. For the same molecule, the Activity [9] was 100%, the Activity [10] was 100% and the Activity [11] was 100%. It also gave an Activity [12] of 100%, an Activity [13] of 100% and an Activity [14] of 100%. It also gave an Activity [15] of 81%, an Activity [16] of 86% and an Activity [17] of 100%. It also gave an Activity [18] of 100% and an Activity [19] of 100%.
